We go through 5 compounds from ChEMBL document CHEMBL2346576, “α-Selective glycosylation affords mucin-related GalNAc amino acids and diketopiperazines active on Trypanosoma cruzi” (Bioorg Med Chem, 2013).

Data set [1] is described as follows: Cytotoxicity against C57BL/6 mouse spleen cell assessed as cell death at 7.8 to 500 uM after 24 hrs by propidium iodide staining based flow cytometry. In kind it is tissue-based. In outline:
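Spleen cells from C57BL/6 mice were dissociated, red cells lysed for 5 min (0.17 M Tris-HCl pH 7.5 : 0.16 M NH4Cl, 1:9), and cells grown in RPMI 1640 with 10% FBS and antibiotics at 5×10^5 cells/well with compounds for 24 h at 37 °C. The positive control was 0.5% Tween 20. Dead cells were stained with 10 µg/mL propidium iodide and counted by flow cytometry. Three independent experiments were run in duplicate.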
Background: Flow cytometry measures light scatter and fluorescence of single cells or particles in a stream.

The subject of data set [2] is Trypanosoma cruzi. The data set can be described thus: Antitrypanosomal activity against trypomastigote form of Trypanosoma cruzi Tulahuen expressing beta galactosidase infected in rhesus monkey LLC-MK2 cells assessed as inhibition of parasite viability treated at 24 hrs post-infection measured after 4 days by CPRG based colorimetric assay. In kind it is functional, organism-based. In outline:
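LLC-MK2 cells at 2×10^3/well in phenol red-free RPMI, grown 24 h, infected with 1×10^4 Tulahuen-lacZ trypomastigotes. Compound added 24 h later at 0.5–0.0035 mM (8 concentrations). After 4 days, PBS with 0.5% Triton X-100 and 100 μM CPRG added; 4 h at 37 °C, absorbance 570 nm. IC50 from three independent experiments, each in duplicate.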

The nature of data set [3]: Inhibition of C-terminal truncated recombinant Trypanosoma cruzi trans-sialidase assessed as decrease in substrate MuNANA hydrolysis at 1 mM preincubated with enzyme for 10 mins prior to substrate addition measured after 10 mins by continuous fluorimetric assay. In outline:
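His-tagged 70 kDa recombinant enzyme retaining the catalytic N-terminal domain. Run in triplicate in phosphate buffer pH 7.4; enzyme and inhibitor (25 µL of 4.0 mM solution) preincubated 10 min at 26 °C. MuNANA then added to 0.1 mM final; fluorescence of released Mu read after 10 min (ex 360/em 460 nm). %I = 100×(1−Vi/V0); pyridoxal phosphate as control.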

Data set [4] deals with Trypanosoma cruzi. The data set can be described thus: Antitrypanosomal activity against amastigote form of Trypanosoma cruzi Tulahuen infected in african green monkey Vero cells assessed as decrease in number of intracellular parasites treated after removal of parasite on cell supernatant following 12 hrs of infection measured after 24 hrs by Giemsa staining based optical microscopy. In kind it is functional, organism-based. In outline: (§1)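 Vero cells plated at 2×10^4/well on 8-well chamber slides; after 12 h infected with 2×10^5 trypomastigotes/well for 12 h, washed with PBS, then compound added for 24 h at 37 °C. Giemsa-stained, parasites per cell counted by light microscopy in at least 200 cells/well. Two independent experiments, each in triplicate.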

Data set [5] relates to Trypanosoma cruzi. The data set can be described thus: Antitrypanosomal activity against amastigote form of Trypanosoma cruzi Tulahuen infected in african green monkey Vero cells assessed as decrease in number of intracellular parasites at 0.06 to 0.5 mM treated after removal of parasite on cell supernatant following 12 hrs of infection measured after 24 hrs by Giemsa staining based optical microscopy. In kind it is functional, organism-based. In outline: as §1

Data set [6] can be described thus: Inhibition of C-terminal truncated recombinant Trypanosoma cruzi trans-sialidase assessed as decrease in substrate MuNANA hydrolysis preincubated with enzyme for 10 mins prior to substrate addition measured after 10 mins by continuous fluorimetric assay.

The source made the active and inactive calls. The rule behind the calls is not given here.

As usually defined, the IC50 is the concentration at which inhibition is half-maximal. What is called inhibition is how much of the control response was suppressed. Take `CC(=O)N[C@H]1[C@@H](OC[C@H](N)C(=O)O)O[C@H](CO)[C@H](O)[C@@H]1O`: the Activity result in data set [1] is “Non-toxic”. In addition, the half-inhibitory concentration (IC50) in the data set on Trypanosoma cruzi [2] is > 500 µM. Further, the inhibition in data set [3] amounted to 57%.
The matching figures for `CC(=O)N[C@H]1[C@@H](OC[C@@H]2NC(=O)[C@H](CC(=O)O)NC2=O)O[C@H](CO)[C@H](O)[C@@H]1O`: “Non-toxic”, 282 µM and 25%.
`CC(=O)N[C@H]1[C@@H](O[C@H](C)[C@@H]2NC(=O)[C@H](CC(=O)O)NC2=O)O[C@H](CO)[C@H](O)[C@@H]1O`: the Activity result is “Non-toxic” in data set [1] and “Dose-dependent effect” in the data set on Trypanosoma cruzi [4]. For the same compound, the concentration for half-maximal inhibition (IC50) with Trypanosoma cruzi [2] stood at 124 µM. Moreover, the inhibition in data set [3] is 13%.
Turning to `O=C(Cn1ccnc1[N+](=O)[O-])NCc1ccccc1` [BENZNIDAZOLE], the result with Trypanosoma cruzi [5] was Active. Moreover, the half-maximal inhibitory concentration (IC50) with Trypanosoma cruzi [2] is 30 µM.
As for `CC(=O)N[C@H]1[C@@H](O[C@H](C)[C@H](N)C(=O)O)O[C@H](CO)[C@H](O)[C@@H]1O`, the Activity result in data set [1] is on record as “Non-toxic”. The 50% inhibitory concentration (IC50) was > 500 µM in the data set on Trypanosoma cruzi [2] and 320 µM in data set [6]. Besides, the inhibition in data set [3] was determined as 79%.
